# Assay results published in ChEMBL document CHEMBL4118259, “Synthesis of sulfadiazinyl acyl/aryl thiourea derivatives as calf intestinal alkaline phosphatase inhibitors, pharmacokinetic properties, lead optimization, Lineweaver-Burk plot evaluation and binding analysis” (Bioorg Med Chem, 2018).
# B1: Intestinal-type alkaline phosphatase (Bos taurus), P19111 (protein)
# chain: MQGACVLLLLGLHLQLSLGLVPVEEEDPAFWNRQAAQALDVAKKLQPIQTAAKNVILFLGDGMGVPTVTATRILKGQMNGKLGPETPLAMDQFPYVALSKTYNVDRQVPDSAGTATAYLCGVKGNYRTIGVSAAARYNQCKTTRGNEVTSVMNRAKKAGKSVGVVTTTRVQHASPAGAYAHTVNRNWYSDADLPADAQMNGCQDIAAQLVNNMDIDVILGGGRKYMFPVGTPDPEYPDDASVNGVRKRKQNLVQAWQAKHQGAQYVWNRTALLQAADDSSVTHLMGLFEPADMKYNVQQDHTKDPTLQEMTEVALRVVSRNPRGFYLFVEGGRIDHGHHDDKAYMALTEAGMFDNAIAKANELTSELDTLILVTADHSHVFSFGGYTLRGTSIFGLAPSKALDSKSYTSILYGNGPGYALGGGSRPDVNDSTSEDPSYQQQAAVPQASETHGGEDVAVFARGPQAHLVHGVEEETFVAHIMAFAGCVEPYTDCNLPAPTTATSIPDAAHLAASPPPLALLAGAMLLLLAPTLY
# Tests used:
# Settings in all cases: Bos taurus
# [1] = compound: O=C(NC(=S)Nc1ccc(S(=O)(=O)Nc2ncccn2)cc1)c1ccc(Cl)cc1; assay: Mixed-type inhibition of calf intestinal alkaline phosphatase assessed as substrate Km at 0.3 uM using varying levels of p-NPP as substrate by Lineweaver-Burk plot analysis (reference value: 0.833 mM)
# Summary of the method: (§1)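 Same CIALP buffer and enzyme system with inhibitor at 0.0, 0.015 and 0.3 µM and p-NPP at 10, 5, 2.5, 1.25 and 0.625 mM. Initial velocities were read every minute over the first 10 min after enzyme addition. Inhibition type came from Lineweaver-Burk plots of 1/V vs 1/[S]. Ki came from secondary plots of slope vs inhibitor concentration, Ki′ from intercept vs concentration.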
# [2] = compound: O=C(NC(=S)Nc1ccc(S(=O)(=O)Nc2ncccn2)cc1)c1ccc(Cl)cc1; assay: Mixed-type inhibition of calf intestinal alkaline phosphatase assessed as substrate Vmax at 0.015 uM using varying levels of p-NPP as substrate measured every minute for 10 mins by Lineweaver-Burk plot analysis (reference value: 1.2 10^-5deltaA/s); summary of the method: as §1
# [3] = compound: O=C(NC(=S)Nc1ccc(S(=O)(=O)Nc2ncccn2)cc1)c1ccc(Cl)cc1; assay: Mixed-type inhibition of calf intestinal alkaline phosphatase assessed as substrate Km at 0.015 uM using varying levels of p-NPP as substrate by Lineweaver-Burk plot analysis (reference value: 0.833 mM); summary of the method: as §1
# [4] = compound: O=C(NC(=S)Nc1ccc(S(=O)(=O)Nc2ncccn2)cc1)c1ccc(Cl)cc1; assay: Mixed-type inhibition of calf intestinal alkaline phosphatase assessed as substrate Vmax at 0.3 uM using varying levels of p-NPP as substrate measured every minute for 10 mins by Lineweaver-Burk plot analysis (reference value: 1.2 10^-5deltaA/s); summary of the method: as §1
protein,measurement,setting,value
B1,Km,[1],2000 µM
same,Vmax (10'-6deltaA/s),[2],8
same,Km,[3],1330 µM
same,Vmax (10'-5deltaA/s),[4],4.9
